# Measurements published in paper PMC3656968 (Journal of medicinal chemistry, 2013).
# Read-outs that look alike come from different tables or passages of the source. Marks after values point to notes of the source that are not given here.
# Legend:
# [1] = molecular target: T1, human serum albumin (HSA) (Homo sapiens, UniProt P02768); assay: Ultrafiltration assay of binding to HSA; details: for % bound to 4.5% HSA: 0.1 mM probe, 4.5% w/v HSA in 50 mM HEPES, ultrafiltration; for binding to HSA on average: average of the diastereoisomers Gd(6a) and Gd(6b), 0.1 mM, 4.5% w/v HSA
# Summary of the method: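 Complex at a constant 0.1 mM (50 mM HEPES, concentration by ICP-MS) with 4.5% w/v HSA, ultrafiltered through a 5000 MW cutoff membrane. Compared against the filtrate of an HSA-free solution. Unbound and total Gd measured directly by ICP-MS, and binding given as percent bound to HSA. Error estimated at ±10%.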
# [2] = Relaxivity in HEPES buffer in the absence of HSA; format: physicochemical; details: 50 mM HEPES buffer pH 7.4, 37 °C
# Summary of the method: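 Complex solid redissolved in 50 mM HEPES and filtered, with Gd concentration set by ICP-MS. Longitudinal relaxation (1/T1) measured at 0.47 and 1.41 T without HSA at 0.05-0.4 mM complex, in 50 mM HEPES pH 7.4 at 37 °C. r1 taken as slope of 1/T1 versus Gd concentration (mM). Error estimated at ±10% of value.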
# [3] = molecular target: T1, human serum albumin (HSA); assay: Relaxivity in the presence of 4.5% w/v HSA; details: 50 mM HEPES buffer pH 7.4, 37 °C
# Summary of the method: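 Complex in 50 mM HEPES with 4.5% w/v HSA, pH 7.4, 37 °C, with Gd content quantified by ICP-MS. 1/T1 recorded at 0.47 and 1.41 T across several complex concentrations. Observed relaxivity is the slope of 1/T1 against Gd concentration (mM). Estimated error is ±10% of the measured value.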
# [4] = molecular target: T1, human serum albumin (HSA); assay: T1 weighted MR image of samples with or without HSA; details: 0.1 mM compound, with or without 4.5 % w/v HSA
# Summary of the method: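 Samples of 0.1 mM compound, with or without 4.5% w/v HSA, imaged side by side with a T1-weighted sequence (TR/TE/flip angle 25 ms/4.7 ms/70°). Signal intensity read for each sample.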
# [5] = molecular target: T1, human serum albumin (HSA); details: 0.1 mM probe, 4.5% w/v HSA; cited from earlier work
# [6] = absence of HSA, cited from earlier work
# [7] = molecular target: T1, human serum albumin (HSA); details: cited from earlier work
# T1 sequence (P02768 25-609): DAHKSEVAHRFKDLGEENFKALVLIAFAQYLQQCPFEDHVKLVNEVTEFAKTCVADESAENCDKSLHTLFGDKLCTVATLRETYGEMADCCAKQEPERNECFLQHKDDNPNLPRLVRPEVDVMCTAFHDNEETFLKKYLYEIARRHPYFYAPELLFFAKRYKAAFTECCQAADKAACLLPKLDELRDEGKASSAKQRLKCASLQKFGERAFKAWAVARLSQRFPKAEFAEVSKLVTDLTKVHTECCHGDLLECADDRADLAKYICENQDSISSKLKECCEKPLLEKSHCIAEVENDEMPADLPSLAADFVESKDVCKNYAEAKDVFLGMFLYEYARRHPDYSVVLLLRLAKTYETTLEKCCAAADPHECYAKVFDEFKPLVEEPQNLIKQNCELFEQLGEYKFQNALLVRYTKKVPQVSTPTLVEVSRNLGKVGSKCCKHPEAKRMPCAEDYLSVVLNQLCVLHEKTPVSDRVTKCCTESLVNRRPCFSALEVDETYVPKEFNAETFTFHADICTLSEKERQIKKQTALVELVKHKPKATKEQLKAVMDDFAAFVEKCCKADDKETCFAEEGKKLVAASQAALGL
signal / contrast in T1 weighted image with versus without HSA [4],SMILES,% bound to 4.5% HSA [1] [%],binding to HSA on average [1] [%],r1^free ([2]; 0.47T) [mM⁻¹ s⁻¹],r1^free ([2]; 1.41T) [mM⁻¹ s⁻¹],r1^obs 4.5% HSA ([3]; 0.47T) [mM⁻¹ s⁻¹],r1^obs 4.5% HSA ([3]; 1.41T) [mM⁻¹ s⁻¹],% bound to 4.5% HSA [5] [% ^a],r1^free ([6]; 0.47T),r1^free ([6]; 1.41T),r1^obs 4.5% HSA ([7]; 0.47T),r1^obs 4.5% HSA ([7]; 1.41T)
,"C[C@H](NC(=O)C(CN1CCN(CC(=O)O)CCN(CC(=O)O)CCN(CC(=O)O)CC1)NC(=O)C(N)Cc1cc(I)c(O)c(I)c1)c1ccccc1 (single isomer, unassigned) [Gd(6a)]",34,37,7.1,6.6,18.5,10.9,,,,,
,"C[C@H](NC(=O)C(CN1CCN(CC(=O)O)CCN(CC(=O)O)CCN(CC(=O)O)CC1)NC(=O)C(N)Cc1cc(I)c(O)c(I)c1)c1ccccc1 (single isomer, unassigned) [Gd(6b)]",39,37,6.8,6.1,18.4,11.7,,,,,
,"C[C@H](NC(=O)C(N)CN1CCN(CC(=O)O)CCN(CC(=O)O)CCN(CC(=O)O)CC1)c1ccccc1 (stereo partly drawn) [Gd(2), 2,2′,2″-(10-(2-amino-3-oxo-3-(((S)-1-phenylethyl)amino)propyl)-1,4,7,10-tetraazacyclododecane-1,4,7-triyl)triacetic acid]",7,,4.8,3.9,7.1,5.9,,,,,
,"NC(Cc1cc(I)c(O)c(I)c1)C(=O)NC(CN1CCN(CC(=O)O)CCN(CC(=O)O)CCN(CC(=O)O)CC1)C(=O)O (stereo not drawn) [Gd(4), 2,2′,2″-(10-(2-(2-amino-3-(4-hydroxy-3,5-diiodophenyl)propanamido)-2-carboxyethyl)-1,4,7,10-tetraazacyclododecane-1,4,7-triyl)triacetic acid]",20,,6.1,5.8,23.7,17.4,,,,,
,"COC(=O)CNC(=O)C(CN1CCN(CC(=O)O)CCN(CC(=O)O)CCN(CC(=O)O)CC1)NC(=O)C(N)Cc1cc(I)c(O)c(I)c1 (stereo not drawn) [Gd(5), 2,2′,2″-(10-(2-(2-amino-3-(4-hydroxy-3,5-diiodophenyl)propanamido)-3-((2-methoxy-2-oxoethyl)amino)-3-oxopropyl)-1,4,7,10-tetraazacy-clododecane-1,4,7-triyl)triacetic acid]",25,,6.9,6.3,20.9,16.7,,,,,
increased signal in presence of HSA,"O=C([O-])CN(CCN(CC(=O)[O-])C[C@H](COP(=O)([O-])OC1CCC(c2ccccc2)(c2ccccc2)CC1)N(CC(=O)[O-])CC(=O)[O-])CC(=O)[O-].[Gd+3].[H+].[H+].[H+] [MS-325, gadofosveset]",,,,,,,88,6.6 ^a mM^−1s^−1,5.5 ^a mM^−1s^−1,42 ^a mM^−1s^−1,23.8 ^a mM^−1s^−1
